Measured values reported in ChEMBL document CHEMBL1152423, “Development of N-[11C]methylamino 4-hydroxy-2(1H)-quinolone derivatives as PET radioligands for the glycine-binding site of NMDA receptors” (Bioorg Med Chem, 2009).

How the values were obtained:
Glutamate NMDA receptor = experiment: Displacement of [3H]MDL-105519 from glycine binding site of NMDA receptor in rat cortical membrane by liquid scintillation counting; type: cell membranes
In short: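 Washed rat cortical membranes in 50 mM Tris–HCl (pH 8.0) were incubated 45 min at 4 °C with [3H]MDL-105,519 (2 nM) plus buffer or displacer. Nonspecific binding was defined with excess unlabeled glycine. Samples were filtered on GF/B, washed three times with ice-cold buffer, and counted by liquid scintillation. Ki came from three determinations, each in triplicate.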

[1] = Ratio of drug level in cerebrum to blood of mouse at 7.4 MBq, iv after 1 min; type: ADME, organism-based
In short: (§1)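 ddY mice (35–45 g) received ca. 7.4 MBq ¹¹C-labelled ligand (0.2 ml) by tail-vein injection and were decapitated at 1 min. Cerebrum and cerebellum were dissected, and radioactivity was gamma-counted with decay correction and expressed as % injected dose per gram tissue. The value is the tissue-to-blood ratio of % dose/g.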

[2] = Biodistribution in ddY mouse cerebrum assessed per gram of tissue at 7.4 MBq, iv after 30 mins by gamma counting; type: ADME, organism-based; settings: in vivo, 0.5 h
In short: (§2)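 ddY mice (35–45 g) received about 7.4 MBq of [11C]radioligand in 0.2 ml into the tail vein and were decapitated at 1 or 30 min. Blood, cerebrum and cerebellum were gamma-counted with decay correction and expressed as % injected dose/g; tissue/blood ratios were derived. n=3 or 5.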

Cerebellum [3] = experiment: Biodistribution in mouse cerebellum assessed per gram of tissue at 7.4 MBq, iv after 1 min by gamma counting; type: ADME, organism-based; settings: in vivo
Blood [4] = experiment: Biodistribution in ddY mouse blood assessed per gram of tissue at 7.4 MBq, iv after 30 mins by gamma counting; type: ADME, organism-based; settings: in vivo, 0.5 h; in short: as §2
[5] = Ratio of drug level in cerebrum to blood of ddY mouse at 7.4 MBq, iv after 30 mins; type: ADME, organism-based; in short: as §2
Blood [6] = experiment: Biodistribution in mouse blood assessed per gram of tissue at 7.4 MBq, iv after 1 min by gamma counting; type: ADME, organism-based; settings: in vivo
[7] = Ratio of drug level in cerebellum to blood of ddY mouse at 7.4 MBq, iv after 30 mins; type: ADME, organism-based; in short: as §2
Cerebellum [8] = experiment: Biodistribution in ddY mouse cerebellum assessed per gram of tissue at 7.4 MBq, iv after 30 mins by gamma counting; type: ADME, organism-based; settings: in vivo, 0.5 h; in short: as §2
[9] = Biodistribution in mouse cerebrum assessed per gram of tissue at 7.4 MBq, iv after 1 min by gamma counting; type: ADME, organism-based; settings: in vivo
[10] = Ratio of drug level in cerebellum to blood of mouse at 7.4 MBq, iv after 1 min; type: ADME, organism-based; in short: as §1
[11] = n-Octanol-sodium phosphate buffer partition coefficient, log D at pH 7.4 after 15 mins by shake-flask method; type: physicochemical
In short: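 Compound (1–2 mg) was shaken 15 min at ambient temperature in n-octanol and 10 mM phosphate buffer (pH 7.4). The mixture was centrifuged at 2500 rpm for 5 min, and both layers were analysed by HPLC (n=3).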

[12] = Plasma protein binding in rat at 0.67 to 0.89 […] after 30 mins by ultrafiltration; type: ADME, cell-free; settings: read-out: PPB (converted)
In short: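 Rat serum was diluted 10-fold in 66 mM phosphate buffer (pH 7.4) containing [11C]radioligand (0.67–0.89 MBq) and incubated 30 min at 30 °C. It was then ultrafiltered by centrifugation at 2000 rpm for 15 min. Radioactivity in whole plasma and in filtrate was counted to give % bound (mean, n=3).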

[13] = Biodistribution in ddY mouse cerebrum assessed per gram of tissue at 7.4 MBq, iv after 1 min by gamma counting; type: ADME, organism-based; settings: in vivo; in short: as §2
[14] = Ratio of drug level in cerebellum to blood of ddY mouse at 7.4 MBq, iv after 1 min; type: ADME, organism-based; in short: as §2
Blood [15] = experiment: Biodistribution in ddY mouse blood assessed per gram of tissue at 7.4 MBq, iv after 1 min by gamma counting; type: ADME, organism-based; settings: in vivo; in short: as §2
Cerebellum [16] = experiment: Biodistribution in ddY mouse cerebellum assessed per gram of tissue at 7.4 MBq, iv after 1 min by gamma counting; type: ADME, organism-based; settings: in vivo; in short: as §2
[17] = Ratio of drug level in cerebrum to blood of ddY mouse at 7.4 MBq, iv after 1 min; type: ADME, organism-based; in short: as §2
Blood [18] = experiment: Biodistribution in ddY mouse blood assessed per gram of tissue at 40 MBq, iv after 30 mins by gamma counting in presence of 5-ethyl-7-chloro-4-hydroxy-3-(3-[11C]methylaminophenyl)-2(1H)-quinolone; type: ADME, organism-based; settings: in vivo, 0.5 h
In short: (§3)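 Blocking study: [11C]radioligand was mixed with unlabeled ligand (2 mg/kg) and injected iv into ddY mice. Animals were killed at 30 min; blood, cerebrum and cerebellum were gamma-counted and expressed as % dose/g and tissue/blood ratios. Comparison with controls used the Mann–Whitney U-test.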

[19] = Biodistribution in ddY mouse cerebrum assessed per gram of tissue at 40 MBq, iv after 30 mins by gamma counting in presence of 5-ethyl-7-chloro-4-hydroxy-3-(3-[11C]methylaminophenyl)-2(1H)-quinolone; type: ADME, organism-based; settings: in vivo, 0.5 h, in the assay text read “7.4 MBq” for “40 MBq”; in short: as §3
[20] = Ratio of drug level in cerebellum to blood of ddY mouse at 40 MBq, iv after 30 mins in presence of 5-ethyl-7-chloro-4-hydroxy-3-(3-[11C]methylaminophenyl)-2(1H)-quinolone; type: ADME, organism-based; settings: in vivo, 0.5 h, in the assay text read “7.4 MBq” for “40 MBq”; in short: as §3
[21] = Metabolic stability in ddY mouse brain at 7.4 MBq, iv after 30 mins by radio-TLC analysis; type: ADME, organism-based; settings: 40 MBq, in the assay text read “40 MBq” for “7.4 MBq”, read-out: Activity
In short: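 Mice received [11C]radioligand (40 MBq) iv and were killed at 30 min. Whole brain was homogenized in ice-cold MeOH and centrifuged at 10,000 rpm for 1 min at 4 °C. Extracts were analysed by radio-TLC using CHCl3/CH3CN 3:1, CHCl3/MeOH 9:1, or CH3CN as mobile phase; intact parent fraction was recorded.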

Cerebellum [22] = experiment: Biodistribution in ddY mouse cerebellum assessed per gram of tissue at 40 MBq, iv after 30 mins by gamma counting in presence of 5-ethyl-7-chloro-4-hydroxy-3-(3-[11C]methylaminophenyl)-2(1H)-quinolone; type: ADME, organism-based; settings: in vivo, 0.5 h, in the assay text read “7.4 MBq” for “40 MBq”; in short: as §3
[23] = Ratio of drug level in cerebrum to blood of ddY mouse at 40 MBq, iv after 30 mins in presence of 5-ethyl-7-chloro-4-hydroxy-3-(3-[11C]methylaminophenyl)-2(1H)-quinolone; type: ADME, organism-based; settings: in vivo, 0.5 h, in the assay text read “7.4 MBq” for “40 MBq”; in short: as §3
[24] = Metabolic stability in ddY mouse blood at 7.4 MBq, iv after 30 mins by radio-TLC analysis; type: ADME, organism-based; settings: 40 MBq, in the assay text read “40 MBq” for “7.4 MBq”, read-out: Activity

## COc1cccc(-c2c(O)c3c(N(C)C)cc(Cl)cc3[nH]c2=O)c1
Glutamate NMDA receptor
  Ki: 566 nM

## [11CH3]Oc1ccc(Cc2cccc(-c3c(O)c4ccc(Cl)cc4[nH]c3=O)c2)cc1
[1]
  Kp at 1 min: 0.038
[2]
  Drug uptake: 0.2 %ID/g
Cerebellum [3]
  Drug uptake: 0.36 %ID
Blood [4]
  Drug uptake: 3.46 %ID/g
[5]
  Kp at 0.5 h: 0.051
Blood [6]
  Drug uptake: 8.37 %ID
[7]
  Kp at 0.5 h: 0.068
Cerebellum [8]
  Drug uptake: 0.24 %ID/g
[9]
  Drug uptake: 0.32 %ID
[10]
  Kp at 1 min: 0.043

## COc1ccc(Cc2cccc(-c3c(O)c4ccc(Cl)cc4[nH]c3=O)c2)cc1
[11]
  logD at 0.25 h: 3.47
Glutamate NMDA receptor
  Ki: 5.12 nM
[12]
  fraction unbound at 0.5 h: 0.06

## CN(C)c1ccc(Cc2cccc(-c3c(O)c4ccc(Cl)cc4[nH]c3=O)c2)cc1
Glutamate NMDA receptor
  Ki: 22.2 nM

## [11CH3]Nc1ccc(Cc2cccc(-c3c(O)c4ccc(Cl)cc4[nH]c3=O)c2)cc1
[13]
  Drug uptake: 0.4 %ID
[2]
  Drug uptake: 0.17 %ID/g
[14]
  Kp at 1 min: 0.037
Blood [15]
  Drug uptake: 13.08 %ID
Blood [4]
  Drug uptake: 3.93 %ID/g
[5]
  Kp at 0.5 h: 0.043
[7]
  Kp at 0.5 h: 0.058
Cerebellum [8]
  Drug uptake: 0.23 %ID/g
Cerebellum [16]
  Drug uptake: 0.48 %ID
[17]
  Kp at 1 min: 0.031

## CCc1cc(Cl)cc2[nH]c(=O)c(-c3cccc(N(C)C)c3)c(O)c12
Glutamate NMDA receptor
  Ki: 34.3 nM

## CCc1cc(Cl)cc2[nH]c(=O)c(-c3cccc(N[11CH3])c3)c(O)c12
[13]
  Drug uptake: 0.47 %ID
[2]
  Drug uptake: 0.38 %ID/g
[14]
  Kp at 1 min: 0.042
Blood [15]
  Drug uptake: 20.91 %ID
[12]
  fraction unbound at 0.5 h: 0.29
Blood [4]
  Drug uptake: 9.08 %ID/g
Blood [18]
  Drug uptake: 7.77 %ID
[19]
  Drug uptake: 0.34 %ID
[5]
  Kp at 0.5 h: 0.042
[20]
  Ratio: 0.044
[7]
  Kp at 0.5 h: 0.058
Cerebellum [8]
  Drug uptake: 0.53 %ID/g
[21]
  remaining at 0.5 h: 70%
Cerebellum [16]
  Drug uptake: 0.87 %ID
Cerebellum [22]
  Drug uptake: 0.34 %ID
[23]
  Ratio: 0.044
[17]
  Kp at 1 min: 0.022
[24]
  remaining at 0.5 h: 93%

## COc1ccc(Nc2cccc(-c3c(O)c4ccc(Cl)cc4[nH]c3=O)c2)cc1
Glutamate NMDA receptor
  Ki: 23.6 nM
